pIC50: −log10 of the molar value. The source made the active and inactive calls. The calls are words filed in the database; no cut-off is given here.
What was measured:
[1] = Acute toxicity in mouse assessed as effect on body weight at 150 mg/kg, po after 3 days; format: organism-based; details: in vivo, 72 h
Outline: (§1)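 Male mice, 25-30 g, six per group, fasted overnight and weighed before dosing. Compounds given as suspensions in aqueous 1% gum acacia. Five dose groups per compound. Toxicity signs, body-weight change and deaths recorded over 3 days after administration.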

PBMC [2] = test: Cytotoxicity against human PBMC assessed as reduction in cell viability at 100 ug/ml after 30 mins by Neutral red dye-based phase-contrast inverted microscopic analysis relative to control; details: 0.5 h
Outline: (§2)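 PBMC were isolated from a healthy donor by Ficoll-Hypaque density-gradient centrifugation and exposed to a range of test concentrations. Viability was scored by neutral red uptake, with retained dye taken as proportional to viable cells with intact membranes.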

Erythrocyte [3] = test: Antihemolytic activity in RBC (unknown origin) at 40 ug/ml relative to control
Erythrocyte [4] = test: Antiinflammatory activity in RBC (unknown origin); format: functional
Erythrocyte [5] = test: Antiinflammatory activity in RBC (unknown origin) at 20 ug/ml relative to control
PBMC [6] = test: Cytotoxicity against human PBMC assessed as reduction in cell viability at 6.25 ug/ml after 30 mins by Neutral red dye-based phase-contrast inverted microscopic analysis relative to control; details: 0.5 h; outline: as §2
[7] = Acute toxicity in mouse up to 150 mg/kg, po after 3 days; format: organism-based; details: in vivo, 72 h; outline: as §1
Erythrocyte [8] = test: Antihemolytic activity in RBC (unknown origin); format: functional
Plasmodium falciparum [9] = test: Anti-plasmodial activity against chloroquine resistant Plasmodium falciparum RKL9 infected in human erythrocytes after 24 hrs by Giemsa staining-based method; format: functional, organism-based; details: RKL9, 24 h
Outline: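 Chloroquine-resistant RKL9 kept in continuous culture (Trager-Jensen). Parasitaemia adjusted to 1-1.5% with fresh human B(+) RBC in RPMI 1640 with 10% AB(+) serum. Two-fold serial dilutions from ethanol stock, duplicate wells, 37°C for 24 h. Giemsa smears scored as schizonts per 100 asexual parasites. Schizont maturation inhibition = 1 − Nt/Nc x 100; IC50 derived.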

Plasmodium berghei [10] = test: Anti-plasmodial activity against Plasmodium berghei ANKA infected in mouse assessed as suppression in blood parasitemia level at 0.048 mmol/kg/day, po administered as single dose at 24 hrs time interval from day 1 to day 3 and measured 96 hrs post infection by Giemsa staining based microscopic method relative to control; format: functional
Outline: (§3)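 Swiss albino mice, five per group, were infected i.v. on day 0 with 0.2 ml of 2 x 10^7 P. berghei ANKA parasitized erythrocytes. Oral dosing at 0.048 mmol/kg/day began 2 h later and repeated daily on days 1-3. The vehicle was 7% Tween and 3% ethanol in water. Giemsa smears were read on day 4 (5 fields of ~100 RBC). Suppression was taken against vehicle controls, and survival was tracked per mouse.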

PBMC [11] = test: Cytotoxicity against human PBMC assessed as reduction in cell viability at 25 ug/ml after 30 mins by Neutral red dye-based phase-contrast inverted microscopic analysis relative to control; details: 0.5 h; outline: as §2
Erythrocyte [12] = test: Antihemolytic activity in RBC (unknown origin) at 20 ug/ml relative to control
[13] = Acute toxicity in mouse assessed as mouse death at 150 mg/kg, po after 3 days; format: organism-based; details: in vivo, 72 h; outline: as §1
Erythrocyte [14] = test: Antihemolytic activity in RBC (unknown origin) relative to control
Erythrocyte [15] = test: Antiinflammatory activity in RBC (unknown origin) relative to control
PBMC [16] = test: Cytotoxicity against human PBMC assessed as reduction in cell viability after 30 mins by Neutral red dye-based phase-contrast inverted microscopic analysis; details: 0.5 h; outline: as §2
Erythrocyte [17] = test: Antiinflammatory activity in RBC (unknown origin) at 40 ug/ml relative to control
Plasmodium falciparum [18] = test: Potency index, ratio of chloroquine phosphate IC50 to compound IC50 for anti-plasmodial activity against chloroquine resistant Plasmodium falciparum RKL9 infected in human erythrocytes; format: functional
Plasmodium berghei [19] = test: Anti-plasmodial activity against Plasmodium berghei ANKA infected in mouse assessed as increase in mean survival time at 0.048 mmol/kg/day, po administered as single dose at 24 hrs time interval from day 1 to day 3 and measured 96 hrs post infection; format: functional, organism-based; outline: as §3
[20] = Selectivity ratio of IC50 for human PBMC to IC50 for chloroquine resistant Plasmodium falciparum RKL9; format: toxicity; details: read-out: Ratio IC50
Plasmodium berghei [21] = test: Anti-plasmodial activity against Plasmodium berghei ANKA infected in mouse assessed as mean survival time at 0.048 mmol/kg/day, po administered as single dose at 24 hrs time interval from day 1 to day 3 and measured 96 hrs post infection (reference value: 4.33 +/- 0.7 day); format: functional
[22] = Selectivity ratio of IC50 for antihemolytic activity in RBC (unknown origin) to IC50 for chloroquine resistant Plasmodium falciparum RKL9; format: functional
[23] = Selectivity ratio of IC50 for antiinflammatory activity in RBC (unknown origin) to IC50 for chloroquine resistant Plasmodium falciparum RKL9; format: functional

COc1ccc(-c2nn(-c3ccccc3)cc2C(=O)N/N=C/c2cccc(O)c2)cc1
Activity [1]: Non-Toxic
Activity (PBMC [2]): 12.78%
Activity (Erythrocyte [3]): 44%
Activity (Erythrocyte [4]): 49.03%
Activity (Erythrocyte [5]): 54.31%
Activity (PBMC [6]): -19.18%
Activity [7]: Non-Toxic
Activity (Erythrocyte [8]): 32%
pIC50 (Plasmodium falciparum [9]): 7.85
Activity (Plasmodium berghei [10]): 97.7%
Activity (PBMC [11]): 54.42%
Activity (Erythrocyte [12]): 40%
Activity [13]: Non-Toxic
pIC50 (Erythrocyte [14]): 3.88
pIC50 (Erythrocyte [15]): 4.80
pIC50 (PBMC [16]): 3.00
Activity (Erythrocyte [17]): 59.58%
Ratio IC50 (Plasmodium falciparum [18]): 13
Activity (Plasmodium berghei [19]): Active
selectivity ratio [20]: 70000

C=CCn1c(-c2ccccc2)cs/c1=N/NC(=O)c1cn(-c2ccccc2)nc1-c1ccc(OC)cc1
Activity (Plasmodium berghei [10]): 71.26%
MST (Plasmodium berghei [21]): 7.33 days

COc1ccc(-c2nn(-c3ccccc3)cc2C(=O)N/N=C/c2cc(OC)c(OC)c(OC)c2)cc1
Activity [1]: Non-Toxic
Activity (PBMC [2]): 77.93%
Activity (Erythrocyte [3]): 97.8%
Activity (Erythrocyte [4]): 29.69%
Activity (Erythrocyte [5]): 17.52%
Activity (PBMC [6]): 43%
Activity [7]: Non-Toxic
Activity (Erythrocyte [8]): 41%
pIC50 (Plasmodium falciparum [9]): 7.40
Activity (Plasmodium berghei [10]): 93.1%
Activity (PBMC [11]): 60%
Activity (Erythrocyte [12]): 85%
Activity [13]: Non-Toxic
pIC50 (Erythrocyte [14]): 3.92
pIC50 (Erythrocyte [15]): 4.28
pIC50 (PBMC [16]): 4.51
Activity (Erythrocyte [17]): 5.34%
Ratio IC50 [22]: 1700
Activity (Plasmodium berghei [19]): Active
selectivity ratio [20]: 783

COc1ccc(-c2nn(-c3ccccc3)cc2C(=O)N/N=C/c2ccccc2)cc1
Activity (Plasmodium berghei [10]): 85.05%
MST (Plasmodium berghei [21]): 9.33 days

COc1ccc(-c2nn(-c3ccccc3)cc2-c2n[nH]c(=S)n2-c2ccccc2)cc1
Activity (Plasmodium berghei [10]): 73.56%
MST (Plasmodium berghei [21]): 7.66 days

COc1ccc(-c2nn(-c3ccccc3)cc2C(=O)N/N=c2/scc(-c3ccccc3)n2-c2ccccc2)cc1
Activity [1]: Non-Toxic
Activity (PBMC [2]): 48.27%
Activity (Erythrocyte [3]): 99.8%
Activity (Erythrocyte [4]): 56.11%
Activity (Erythrocyte [5]): 81.19%
Activity (PBMC [6]): -6.2%
Activity [7]: Non-Toxic
Activity (Erythrocyte [8]): 41%
pIC50 (Plasmodium falciparum [9]): 7.31
Activity (Plasmodium berghei [10]): 97.7%
Activity (PBMC [11]): -1.63%
Activity (Erythrocyte [12]): 79%
Activity [13]: Non-Toxic
pIC50 (Erythrocyte [14]): 3.86
Ratio IC50 [23]: 71
pIC50 (Erythrocyte [15]): 5.46
pIC50 (PBMC [16]): 3.72
Activity (Erythrocyte [17]): 106.28%
Activity (Plasmodium berghei [19]): Active

CCc1nc(N)nc(N)c1-c1ccc(Cl)cc1 [PYRIMETHAMINE]
pIC50 (Plasmodium falciparum [9]): 7.90
Activity (Plasmodium berghei [10]): 100%
Activity (Plasmodium berghei [19]): Active

COc1ccc(-c2nn(-c3ccccc3)cc2C(=O)N/N=C/c2ccc(F)cc2)cc1
Activity (Plasmodium berghei [10]): 67.81%
MST (Plasmodium berghei [21]): 10.5 days

COc1ccc(-c2nn(-c3ccccc3)cc2C(=O)N/N=c2/scc(-c3ccc(Br)cc3)n2-c2ccccc2)cc1
Activity (Plasmodium berghei [10]): 81.6%
MST (Plasmodium berghei [21]): 11.66 days

COc1ccc(-c2nn(-c3ccccc3)cc2C(=O)N/N=C2/SCC(=O)N2c2ccccc2)cc1
Activity (Plasmodium berghei [10]): 82.75%
MST (Plasmodium berghei [21]): 12.83 days

C=CCn1c(-c2ccc(Br)cc2)cs/c1=N/NC(=O)c1cn(-c2ccccc2)nc1-c1ccc(OC)cc1
Activity [1]: Non-Toxic
Activity (PBMC [2]): 39.93%
Activity (Erythrocyte [3]): 68%
Activity (Erythrocyte [4]): 35.23%
Activity (Erythrocyte [5]): 57.79%
Activity (PBMC [6]): 8.46%
Activity [7]: Non-Toxic
Activity (Erythrocyte [8]): 16%
pIC50 (Plasmodium falciparum [9]): 7.50
Activity (Plasmodium berghei [10]): 90.8%
Activity (PBMC [11]): 16.05%
Activity (Erythrocyte [12]): 59%
Activity [13]: Non-Toxic
pIC50 (Erythrocyte [14]): 4.10
pIC50 (Erythrocyte [15]): 4.86
pIC50 (PBMC [16]): 3.65
Activity (Erythrocyte [17]): 80.34%
Activity (Plasmodium berghei [19]): Active

COc1ccc(-c2nn(-c3ccccc3)cc2C(=O)N/N=C/c2ccncc2)cc1
Activity (Plasmodium berghei [10]): 79.31%
MST (Plasmodium berghei [21]): 8.83 days

C=CCN1C(=O)CS/C1=N/NC(=O)c1cn(-c2ccccc2)nc1-c1ccc(OC)cc1
Activity (Plasmodium berghei [10]): 79.31%
MST (Plasmodium berghei [21]): 11.33 days

C=CCn1c(-c2cn(-c3ccccc3)nc2-c2ccc(OC)cc2)n[nH]c1=S
Activity (Plasmodium berghei [10]): 63.21%
MST (Plasmodium berghei [21]): 5.5 days

COc1ccc(-c2nn(-c3ccccc3)cc2C(=O)NNC(=S)Nc2ccccc2)cc1
Activity (Plasmodium berghei [10]): 73.56%
MST (Plasmodium berghei [21]): 6.66 days

COc1ccc(-c2nn(-c3ccccc3)cc2C(=O)N/N=C/c2cccs2)cc1
Activity (Plasmodium berghei [10]): 86.2%
MST (Plasmodium berghei [21]): 11.5 days

C=CCNC(=S)NNC(=O)c1cn(-c2ccccc2)nc1-c1ccc(OC)cc1
Activity (Plasmodium berghei [10]): 70.11%
MST (Plasmodium berghei [21]): 6.66 days

COc1ccc(-c2nn(-c3ccccc3)cc2C(=O)NNC(C)=O)cc1
Activity (Plasmodium berghei [10]): 63.21%
MST (Plasmodium berghei [21]): 6.66 days

COc1ccc(-c2nn(-c3ccccc3)cc2C(=O)NNC=O)cc1
Activity (Plasmodium berghei [10]): 70.11%
MST (Plasmodium berghei [21]): 6.66 days

CCN(CC)CCCC(C)Nc1ccnc2cc(Cl)ccc12.O=P(O)(O)O.O=P(O)(O)O (stereo not given) [CHLOROQUINE PHOSPHATE]
Activity (Plasmodium berghei [10]): 100%
MST (Plasmodium berghei [21]): 12.22 days

From ChEMBL document CHEMBL4330086, “Synthesis, in silico experiments and biological evaluation of 1,3,4-trisubstituted pyrazole derivatives as antimalarial agents” (Eur J Med Chem, 2019)
